inhibition, IC50 and inhibition of growth data for 22 compounds are collected here from ChEMBL document CHEMBL1955824, “Indeno[1,2-b]indole derivatives as a novel class of potent human protein kinase CK2 inhibitors” (Bioorg Med Chem, 2012).

The structures appear in SMILES notation.

Assay [1] has as its target Casein kinase II alpha/beta (Homo sapiens) (UniProt P67870+P68400). Briefly: Inhibition of human CSNK2A1/2B expressed in Escherichia coli BL21(DE3) using RRRDDDSDDD as substrate at 10 uM after 15 mins by scintillation counting. The method, boiled down: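 Holoenzyme from CSNK2A1 and CSNK2B subunits expressed separately in E. coli, extracts combined, column-purified. Enzyme preincubated with inhibitor in DMSO in Tris pH 7.5 kinase buffer. Final ATP 60 µM, peptide 114 µM. Incubated 37 °C for 15 min, spotted on P81 paper, washed with phosphoric acid and ethanol, then counted. Controls: DMSO (0%), no CK2 (100%).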

Assay [2] is described as follows: Inhibition of calf thymus casein kinase-2 using casein as substrate after 15 mins by liquid scintillation counting. Set-up: species or system Bos taurus.
The nature of assay [3]: Inhibition of rat liver casein kinase-2 preincubated for 5 mins prior ATP addition measured after 40 mins.
In assay [4] the target is Serine/threonine-protein kinase PLK1 (Homo sapiens, UniProt P53350). Briefly: Inhibition of human recombinant PLK1 expressed in Sf9 cells using casein as substrate after 80 mins by scintillation counting. The method, boiled down: (§1)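 Commercial radiometric panel of His-tagged or GST-fused human kinases expressed in Sf9 cells, affinity-purified. Inhibitor added in 10% DMSO. Ten concentrations tested in singlicate; IC50 taken from dose–response curves.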

The target of assay [5] is Receptor tyrosine-protein kinase erbB-2 (Homo sapiens, UniProt P04626). Briefly: Inhibition of human recombinant ERBB2 expressed in Sf9 cells using poly(E,Y)4:1 as substrate after 80 mins by scintillation counting. The method, boiled down: as §1
In assay [6] the target is Aurora kinase B (Homo sapiens, UniProt Q96GD4). Briefly: Inhibition of human recombinant aurora-B expressed in Sf9 cells using tetra(LRRWSLG) as substrate after 80 mins by scintillation counting. A digest of the protocol: as §1
Sequence of Aurora kinase B (Q96GD4 whole entry): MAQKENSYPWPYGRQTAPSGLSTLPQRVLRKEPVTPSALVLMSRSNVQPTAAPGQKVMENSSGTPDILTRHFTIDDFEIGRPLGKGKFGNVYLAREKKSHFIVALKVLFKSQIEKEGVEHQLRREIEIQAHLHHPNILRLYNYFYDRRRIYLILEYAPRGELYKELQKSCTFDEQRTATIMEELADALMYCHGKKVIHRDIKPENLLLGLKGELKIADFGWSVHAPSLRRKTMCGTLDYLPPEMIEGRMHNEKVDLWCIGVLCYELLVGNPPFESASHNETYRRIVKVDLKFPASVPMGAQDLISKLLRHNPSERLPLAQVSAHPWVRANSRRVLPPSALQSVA
For assay [7], the target named is Cyclin-dependent kinase 2/cyclin A (Homo sapiens, UniProt P24941). Briefly: Inhibition of human recombinant CDK2/CyclinA expressed in Sf9 cells using histone H1 as substrate after 80 mins by scintillation counting. A digest of the protocol:
as §1

In assay [8] the target is Hepatocyte growth factor receptor (Homo sapiens, UniProt P08581). Briefly: Inhibition of human recombinant MET expressed in Sf9 cells using poly(A,E,K,Y)6:2:5:1 as substrate after 80 mins by scintillation counting. A digest of the protocol:
as §1

The target in assay [9] is Cyclin-dependent kinase 4/cyclin D1 (Homo sapiens, UniProt P11802). Briefly: Inhibition of human recombinant CDK4/CyclinD1 expressed in Sf9 cells using RB-CTF as substrate after 80 mins by scintillation counting. A digest of the protocol:
as §1

Assay [10] concerns the target Vascular endothelial growth factor receptor 3 (Homo sapiens, UniProt P35916). Briefly: Inhibition of human recombinant VEGF-R3 expressed in Sf9 cells using poly(E,Y)4:1 as substrate after 80 mins by scintillation counting. A digest of the protocol: as §1
The target of assay [11] is Mitogen-activated protein kinase kinase kinase 8 (Homo sapiens, UniProt P41279). Briefly: Inhibition of human recombinant COT expressed in Sf9 cells assessed as autophosphorylation after 80 mins by scintillation counting. The method, boiled down: as §1
Assay [12] concerns the target Vascular endothelial growth factor receptor 2 (Homo sapiens, UniProt P35968). Briefly: Inhibition of human recombinant VEGF-R2 expressed in Sf9 cells using poly(E,Y)4:1 as substrate after 80 mins by scintillation counting. The method, boiled down:
as §1

Assay [13] concerns the target Proto-oncogene tyrosine-protein kinase Src (Homo sapiens, UniProt P12931). Briefly: Inhibition of human recombinant SRC expressed in Sf9 cells using poly(E,Y)4:1 as substrate after 80 mins by scintillation counting. A digest of the protocol: as §1
The target in assay [14] is Serine/threonine-protein kinase B-raf (Homo sapiens, UniProt P15056). Briefly: Inhibition of human recombinant B-RAF expressed in Sf9 cells using MEK1 KM as substrate after 80 mins by scintillation counting. A digest of the protocol:
as §1

In assay [15] the target is Aurora kinase A (Homo sapiens, UniProt O14965). Briefly: Inhibition of human recombinant aurora-A expressed in Sf9 cells using tetra(LRRWSLG) as substrate after 80 mins by scintillation counting. The method, boiled down: as §1
Sequence of Aurora kinase A (O14965 whole entry): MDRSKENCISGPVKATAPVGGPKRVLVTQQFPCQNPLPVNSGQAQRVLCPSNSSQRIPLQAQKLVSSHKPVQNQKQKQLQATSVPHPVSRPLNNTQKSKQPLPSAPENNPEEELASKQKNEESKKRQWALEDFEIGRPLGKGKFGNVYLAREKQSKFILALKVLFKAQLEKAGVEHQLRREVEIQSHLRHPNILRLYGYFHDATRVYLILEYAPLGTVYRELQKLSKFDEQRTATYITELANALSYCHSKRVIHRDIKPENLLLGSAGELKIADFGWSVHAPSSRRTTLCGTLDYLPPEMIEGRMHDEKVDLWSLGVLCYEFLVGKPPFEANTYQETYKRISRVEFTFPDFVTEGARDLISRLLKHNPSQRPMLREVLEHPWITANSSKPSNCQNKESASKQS
The target of assay [16] is Focal adhesion kinase 1 (Homo sapiens, UniProt Q05397). Briefly: Inhibition of human recombinant FAK expressed in Sf9 cells using poly(E,Y)4:1 as substrate after 80 mins by scintillation counting. The method, boiled down: as §1
Assay [17] concerns the target NUAK family SNF1-like kinase 1 (Homo sapiens, UniProt O60285). Briefly: Inhibition of human recombinant ARK5 expressed in Sf9 cells assessed as autophosphorylation after 80 mins by scintillation counting. The method, boiled down: as §1
In assay [18] the target is Ephrin type-B receptor 4 (Homo sapiens, UniProt P54760). Briefly: Inhibition of human recombinant EPHB4 expressed in Sf9 cells using poly(E,Y)4:1 as substrate after 80 mins by scintillation counting. The method, boiled down: as §1
Sequence of Ephrin type-B receptor 4 (P54760 whole entry): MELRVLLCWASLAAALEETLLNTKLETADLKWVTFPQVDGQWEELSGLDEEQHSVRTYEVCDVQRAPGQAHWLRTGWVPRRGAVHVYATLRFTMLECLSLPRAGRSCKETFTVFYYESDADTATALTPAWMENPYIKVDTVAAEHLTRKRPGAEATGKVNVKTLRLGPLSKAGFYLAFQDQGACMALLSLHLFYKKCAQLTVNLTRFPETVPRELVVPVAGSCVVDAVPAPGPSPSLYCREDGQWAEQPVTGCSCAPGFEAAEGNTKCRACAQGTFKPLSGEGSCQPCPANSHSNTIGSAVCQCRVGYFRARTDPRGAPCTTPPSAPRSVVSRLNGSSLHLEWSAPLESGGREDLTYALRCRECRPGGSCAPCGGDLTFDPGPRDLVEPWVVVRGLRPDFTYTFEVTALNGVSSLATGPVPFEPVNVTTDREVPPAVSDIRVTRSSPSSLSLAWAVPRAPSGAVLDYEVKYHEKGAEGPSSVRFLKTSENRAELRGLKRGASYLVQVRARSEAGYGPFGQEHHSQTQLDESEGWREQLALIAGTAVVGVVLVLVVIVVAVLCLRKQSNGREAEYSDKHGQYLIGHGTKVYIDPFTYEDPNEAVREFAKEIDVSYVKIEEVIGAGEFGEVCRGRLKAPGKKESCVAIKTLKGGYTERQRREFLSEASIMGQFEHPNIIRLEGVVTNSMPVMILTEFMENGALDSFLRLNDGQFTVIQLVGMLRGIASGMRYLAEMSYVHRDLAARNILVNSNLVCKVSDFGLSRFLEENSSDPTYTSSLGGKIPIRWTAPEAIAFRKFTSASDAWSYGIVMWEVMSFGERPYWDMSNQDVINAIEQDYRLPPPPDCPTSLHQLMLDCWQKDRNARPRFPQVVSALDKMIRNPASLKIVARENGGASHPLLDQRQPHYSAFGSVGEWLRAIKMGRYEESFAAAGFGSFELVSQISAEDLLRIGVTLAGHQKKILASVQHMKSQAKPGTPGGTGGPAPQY
In assay [19] the target is RAC-alpha serine/threonine-protein kinase (Homo sapiens, UniProt P31749). Briefly: Inhibition of human recombinant AKT1 expressed in Sf9 cells using GSK3(14-27) as substrate after 80 mins by scintillation counting. A digest of the protocol: as §1
Assay [20] deals with Insulin-like growth factor 1 receptor (Homo sapiens, UniProt P08069). Briefly: Inhibition of human recombinant IGF1R expressed in Sf9 cells using poly(E,Y)4:1 as substrate after 80 mins by scintillation counting. The method, boiled down:
as §1

Assay [21] concerns the target Angiopoietin-1 receptor (Homo sapiens, UniProt Q02763). Briefly: Inhibition of human recombinant TIE2 expressed in Sf9 cells using poly(E,Y)4:1 as substrate after 80 mins by scintillation counting. A digest of the protocol: as §1
For assay [22], the target named is Serine/threonine-protein kinase PLK4 (Homo sapiens, UniProt O00444). Briefly: Inhibition of human recombinant SAK expressed in Sf9 cells using p38alpha-KRKR as substrate after 80 mins by scintillation counting. A digest of the protocol: as §1
Sequence of Serine/threonine-protein kinase PLK4 (O00444 whole entry): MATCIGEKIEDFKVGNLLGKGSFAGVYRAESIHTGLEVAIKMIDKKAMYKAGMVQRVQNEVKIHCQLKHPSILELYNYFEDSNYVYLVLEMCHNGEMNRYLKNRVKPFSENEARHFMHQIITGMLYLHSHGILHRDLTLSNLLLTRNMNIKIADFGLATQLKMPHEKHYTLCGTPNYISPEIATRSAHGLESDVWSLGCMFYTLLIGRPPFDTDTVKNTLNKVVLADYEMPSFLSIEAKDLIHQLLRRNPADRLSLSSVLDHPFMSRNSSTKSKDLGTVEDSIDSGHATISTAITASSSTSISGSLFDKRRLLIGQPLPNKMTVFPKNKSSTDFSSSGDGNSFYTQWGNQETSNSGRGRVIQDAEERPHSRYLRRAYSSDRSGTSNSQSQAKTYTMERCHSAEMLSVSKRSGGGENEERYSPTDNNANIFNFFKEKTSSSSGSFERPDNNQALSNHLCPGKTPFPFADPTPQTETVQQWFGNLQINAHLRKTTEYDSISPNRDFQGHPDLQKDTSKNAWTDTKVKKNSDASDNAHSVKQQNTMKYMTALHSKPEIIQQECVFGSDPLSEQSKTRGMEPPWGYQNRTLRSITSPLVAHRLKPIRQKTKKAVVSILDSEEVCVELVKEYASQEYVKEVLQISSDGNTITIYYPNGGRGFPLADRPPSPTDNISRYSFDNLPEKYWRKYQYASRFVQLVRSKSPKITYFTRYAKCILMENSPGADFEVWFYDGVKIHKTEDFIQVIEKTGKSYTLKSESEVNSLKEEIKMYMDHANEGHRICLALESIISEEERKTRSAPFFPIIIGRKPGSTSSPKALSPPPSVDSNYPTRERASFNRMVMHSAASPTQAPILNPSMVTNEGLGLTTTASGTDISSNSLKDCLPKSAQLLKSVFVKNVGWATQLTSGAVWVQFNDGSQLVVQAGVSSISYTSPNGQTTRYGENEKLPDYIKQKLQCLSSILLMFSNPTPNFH
The target of assay [23] is Insulin receptor (Homo sapiens, UniProt P06213). Briefly: Inhibition of human recombinant INS-R expressed in Sf9 cells using poly(A,E,K,Y)6:2:5:1 as substrate after 80 mins by scintillation counting. A digest of the protocol:
as §1

Assay [24] deals with Casein kinase II alpha/beta (Homo sapiens, UniProt P68400). Briefly: Inhibition of human CSNK2A1/2B expressed in Escherichia coli BL21(DE3) using RRRDDDSDDD as substrate after 15 mins by scintillation counting.
A short description of assay [25]: Inhibition of casein kinase-2. The method, boiled down: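 Recombinant human CK2 holoenzyme (CSNK2A1 and CSNK2B expressed separately in E. coli, extracts combined and purified), preincubated with compound in DMSO in kinase buffer pH 7.5. 37 °C, 15 min, P81 paper, scintillation counting. IC50 from dose–response over 0.01–30 µM, at least triplicate independent experiments.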

The nature of assay [26]: Growth inhibition of human KYSE-70 cells at 20 uM after 96 hrs by crystal violet staining. It counts as functional. The settings on record: KYSE-70, 96 h, read-out: GI. A digest of the protocol: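 KYSE-70 esophageal cancer cells grown in RPMI 1640 with 10% FCS, penicillin G and streptomycin. Cells exposed 96 h to compounds dissolved in DMF (final solvent 0.1%). Fixed 20 min in 1% glutaraldehyde, stained 30 min with 0.02% crystal violet, washed 30 min in water. Bound dye dissolved in ethanol/water 7:3, absorbance read at 570 nm.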

Sequence of Casein kinase II alpha/beta (Homo sapiens) (P67870 2-215 limits assumed): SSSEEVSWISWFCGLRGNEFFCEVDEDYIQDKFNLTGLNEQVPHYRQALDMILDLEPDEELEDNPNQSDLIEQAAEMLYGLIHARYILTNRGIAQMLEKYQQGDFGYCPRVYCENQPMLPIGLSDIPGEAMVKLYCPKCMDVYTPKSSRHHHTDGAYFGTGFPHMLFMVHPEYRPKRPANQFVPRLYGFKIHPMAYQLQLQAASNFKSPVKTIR
Sequence of Casein kinase II alpha/beta (Homo sapiens) (P68400 whole entry partner): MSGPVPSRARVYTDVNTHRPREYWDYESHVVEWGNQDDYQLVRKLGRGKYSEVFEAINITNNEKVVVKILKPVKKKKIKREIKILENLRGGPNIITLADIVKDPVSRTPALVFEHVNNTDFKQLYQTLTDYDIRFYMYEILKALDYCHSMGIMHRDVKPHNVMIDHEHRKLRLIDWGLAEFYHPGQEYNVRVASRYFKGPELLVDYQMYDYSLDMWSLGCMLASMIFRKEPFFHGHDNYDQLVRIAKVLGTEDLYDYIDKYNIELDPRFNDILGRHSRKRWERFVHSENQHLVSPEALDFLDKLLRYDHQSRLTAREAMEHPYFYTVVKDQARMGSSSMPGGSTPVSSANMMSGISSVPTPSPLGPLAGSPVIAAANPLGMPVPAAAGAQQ
Sequence of Angiopoietin-1 receptor (Q02763 whole entry): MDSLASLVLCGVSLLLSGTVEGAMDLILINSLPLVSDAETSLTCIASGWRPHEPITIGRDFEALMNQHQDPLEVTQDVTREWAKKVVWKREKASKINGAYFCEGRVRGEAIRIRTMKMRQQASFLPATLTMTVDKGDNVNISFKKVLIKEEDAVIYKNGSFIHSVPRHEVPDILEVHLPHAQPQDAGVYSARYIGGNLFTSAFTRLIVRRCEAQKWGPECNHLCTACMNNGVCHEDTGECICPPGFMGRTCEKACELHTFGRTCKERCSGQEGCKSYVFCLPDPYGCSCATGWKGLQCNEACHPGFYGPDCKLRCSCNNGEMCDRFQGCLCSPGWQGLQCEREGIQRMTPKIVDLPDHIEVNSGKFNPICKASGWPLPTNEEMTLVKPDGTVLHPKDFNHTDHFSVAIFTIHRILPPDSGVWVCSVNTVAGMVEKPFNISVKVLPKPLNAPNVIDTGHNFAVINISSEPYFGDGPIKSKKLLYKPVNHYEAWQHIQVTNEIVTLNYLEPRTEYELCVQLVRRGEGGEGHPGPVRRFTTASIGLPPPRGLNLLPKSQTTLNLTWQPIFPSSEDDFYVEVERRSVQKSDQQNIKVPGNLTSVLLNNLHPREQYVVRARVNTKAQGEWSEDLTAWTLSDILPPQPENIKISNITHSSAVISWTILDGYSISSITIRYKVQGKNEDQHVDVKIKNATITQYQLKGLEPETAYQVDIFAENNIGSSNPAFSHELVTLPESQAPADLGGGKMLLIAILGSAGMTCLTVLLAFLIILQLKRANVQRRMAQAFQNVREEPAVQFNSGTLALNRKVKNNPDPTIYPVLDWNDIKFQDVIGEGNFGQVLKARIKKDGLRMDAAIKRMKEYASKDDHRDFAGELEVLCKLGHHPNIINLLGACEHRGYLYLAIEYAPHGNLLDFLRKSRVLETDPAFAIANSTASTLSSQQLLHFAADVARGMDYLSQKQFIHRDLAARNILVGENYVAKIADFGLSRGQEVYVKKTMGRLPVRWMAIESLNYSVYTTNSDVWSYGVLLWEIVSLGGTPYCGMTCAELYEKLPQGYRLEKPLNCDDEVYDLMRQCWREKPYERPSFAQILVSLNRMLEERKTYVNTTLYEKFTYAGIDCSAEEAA
Sequence of Proto-oncogene tyrosine-protein kinase Src (P12931 2-536 limits assumed): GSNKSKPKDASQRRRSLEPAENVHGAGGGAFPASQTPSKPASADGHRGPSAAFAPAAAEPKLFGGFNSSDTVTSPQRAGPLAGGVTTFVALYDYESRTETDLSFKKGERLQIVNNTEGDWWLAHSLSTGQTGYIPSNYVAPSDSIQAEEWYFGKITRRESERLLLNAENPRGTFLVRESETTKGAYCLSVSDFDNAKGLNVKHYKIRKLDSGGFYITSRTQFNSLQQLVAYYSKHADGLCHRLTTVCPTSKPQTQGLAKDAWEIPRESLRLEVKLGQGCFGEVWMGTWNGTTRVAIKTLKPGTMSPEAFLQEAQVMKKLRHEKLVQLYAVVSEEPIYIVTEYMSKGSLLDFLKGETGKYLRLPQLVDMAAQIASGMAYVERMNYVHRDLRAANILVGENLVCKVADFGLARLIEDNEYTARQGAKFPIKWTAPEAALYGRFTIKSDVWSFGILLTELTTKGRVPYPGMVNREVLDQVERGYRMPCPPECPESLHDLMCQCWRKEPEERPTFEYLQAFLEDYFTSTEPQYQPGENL

For orientation: inhibition means the change of the read-out against control, counted positive when it falls. `COc1ccc(CCn2c3c(c4c(O)cccc42)C(=O)c2ccccc2-3)cc1OC` registered an inhibition in assay [1] of 34%.

Compound `CC1(C)CC(=O)c2c3c(n(Cc4ccccc4)c2C1)-c1ccccc1C3=O` yielded an inhibition in assay [1] of 10%.

For the compound `O=C1CCCc2c1c1c(n2Cc2ccccn2)-c2ccccc2C1=O`, in assay [1], the inhibition came out at 30%.

In the case of `COc1ccc(Cn2c3c(c4c2-c2ccccc2C4=O)C(=O)CCC3)cc1`, in assay [1], the inhibition stood at 41%.

In [1], `O=C1c2ccccc2-c2c1c1c(O)cccc1n2Cc1ccccc1` registered an inhibition of 25%.

Usually IC50 stands for the point on the concentration scale where inhibition reaches its midpoint. In turn, `Brc1c(Br)c(Br)c2[nH]nnc2c1Br` [TETRABROMOBENZOTRIAZOLE] displayed an IC50 in [2] of 1.6 µM.

`CC1CC(=O)c2c3c(n(Cc4ccccc4)c2C1)-c1ccccc1C3=O` (racemic): the inhibition in [1] amounted to 11%.

Consider `O=C1CCCc2c1c1c(n2Cc2ccccc2)-c2ccccc2C1=O`, for which the inhibition in assay [1] was 48%.

Turning to `O=C1CCCc2[nH]c3c(c21)C(=O)c1ccccc1-3`, in assay [1], the inhibition came to 19%.

`Cc1cc(O)c2c(c1)C(=O)c1cc(O)cc(O)c1C2=O` [EMODIN] returned an IC50 in assay [3] of 0.89 µM.

Turning to `COC(=O)C1C(=O)c2c3c(n(Cc4ccccc4)c2CC1C)-c1ccccc1C3=O` (configuration not stated), in [1], the inhibition is 15%.

As to `O=c1oc2c(O)c(O)cc3c(=O)oc4c(O)c(O)cc1c4c23` [ELLAGIC ACID], the IC50 turned out to be 3.34 µM in assay [4]; 3.54 µM in assay [5]; 2.5 µM in assay [6]; 3.39 µM in assay [7]; 0.58 µM in [8]; 1.09 µM in [9]. Also, the IC50 came to 1.54 µM in assay [10]; 2.37 µM in assay [11]; 0.79 µM in assay [12]; 0.8 µM in assay [13]; 1.76 µM in [14]; 2.48 µM in [15]. In addition, the IC50 in [16] turned out to be 3.11 µM; in assay [17], 0.51 µM; in assay [18], 1.83 µM; in assay [19], 3.34 µM; in assay [20] it was 0.25 µM; in assay [21], 0.26 µM. In addition, the IC50 is 2.97 µM in [22] and 0.34 µM in [23].

The compound `CC(c1ccccc1)n1c2c(c3c1-c1ccccc1C3=O)C(=O)CCC2` (configuration not stated) registered an IC50 in assay [24] of 4.66 µM. Moreover, the inhibition in assay [1] was found to be 66%.

For `COc1ccc(CCn2c3c(c4c2-c2ccccc2C4=O)C(=O)CCC3)cc1OC`, the inhibition in [1] stood at 50%.

As to `O=C1CC(c2ccccc2)Cc2c1c1c(n2Cc2ccccc2)-c2ccccc2C1=O` (racemic), the inhibition in assay [1] worked out at 3%.

For the compound `O=C1CCCc2c1c1c(n2CCc2ccccc2)-c2ccccc2C1=O`, the inhibition in assay [1] was 67%.

Regarding `O=C1CCCc2c1c1c(n2-c2ccccc2)-c2ccccc2C1=O`, the inhibition in [1] amounted to 60%.

Regarding `COC(=O)C1C(=O)c2c([nH]c3c2C(=O)c2ccccc2-3)CC1C` (configuration not stated), in [1], the inhibition worked out at 28%.

`OC[C@H]1O[C@@H](n2cnc3cc(Cl)c(Cl)cc32)[C@H](O)[C@@H]1O` [DICHLORORIBOBENZIMIDAZOLE]: in [25], 15 µM corresponded to half-maximal inhibition (IC50).

Consider `CC(C)n1c2c(c3c1-c1ccccc1C3=O)C(=O)CCC2`, for which the IC50 in assay [4], in [5], in assay [6], in assay [7], in assay [8] and in [9] was more than 35 µM in each case. Moreover, the IC50 in [10], in assay [11], in [12], in assay [13], in assay [14] and in assay [15] was more than 35 µM throughout. Also, the IC50 in assay [16], in assay [17], in assay [18], in assay [19], in assay [20] and in [21] was more than 35 µM throughout. Moreover, the 50% inhibitory concentration (IC50) in assay [22] and in [23] was more than 35 µM each time. For the same compound, in [26], the inhibition of growth at 20 µM turned out to be 25%.

For `O=C1CCCc2c1c1c(n2CCCc2ccccc2)-c2ccccc2C1=O`, in [1], the inhibition stood at 27%.

As for `O=C1c2ccccc2-c2c1c1c(O)cc(-c3ccccc3)cc1n2Cc1ccccc1`, in [1], the inhibition is 31%.
